{"source": "ChEMBL document CHEMBL2346629", "about": "“Discovery and characterization of novel allosteric FAK inhibitors” (Eur J Med Chem, 2013)", "key": {"[1]": {"test_system": "Fibroblast growth factor receptor 1 (Homo sapiens), P11362 [V561M]", "test": "Inhibition of FGFR1 V561M mutant (unknown origin) using [gamma-33P]ATP assessed as residual activity at 3 uM", "outline": "(§1)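 Reaction Biology HotSpot radiometric profiling panel of 288 kinases (261 wild-type, 27 mutant). Kinase activity was read out by incorporation of [γ-33P]ATP.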"}, "[2]": {"molecular_target": "Ephrin type-B receptor 4 (Homo sapiens) (UniProt P54760)", "test": "Inhibition of EPHB4 (unknown origin) using [gamma-33P]ATP assessed as residual activity at 3 uM", "outline": "as §1"}, "[3]": {"molecular_target": "Serine/threonine-protein kinase A-Raf (Homo sapiens) (UniProt P10398)", "sequence (P10398 whole entry)": "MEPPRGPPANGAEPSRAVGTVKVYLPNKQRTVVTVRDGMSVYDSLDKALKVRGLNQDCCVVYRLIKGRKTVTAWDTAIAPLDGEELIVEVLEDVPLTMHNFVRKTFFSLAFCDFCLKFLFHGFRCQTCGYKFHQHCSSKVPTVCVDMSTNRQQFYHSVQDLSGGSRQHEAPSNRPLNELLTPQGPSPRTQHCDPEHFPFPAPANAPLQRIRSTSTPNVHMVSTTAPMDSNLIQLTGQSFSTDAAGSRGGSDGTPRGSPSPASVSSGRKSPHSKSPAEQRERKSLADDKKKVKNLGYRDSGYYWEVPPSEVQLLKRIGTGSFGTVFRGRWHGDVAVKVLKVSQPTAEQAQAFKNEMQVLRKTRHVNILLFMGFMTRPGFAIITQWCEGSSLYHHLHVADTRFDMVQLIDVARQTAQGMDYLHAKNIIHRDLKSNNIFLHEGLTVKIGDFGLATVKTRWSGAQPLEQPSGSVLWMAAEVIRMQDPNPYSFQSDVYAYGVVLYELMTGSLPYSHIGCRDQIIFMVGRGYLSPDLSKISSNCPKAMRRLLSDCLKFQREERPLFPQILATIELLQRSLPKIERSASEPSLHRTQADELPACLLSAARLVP", "test": "Inhibition of ARAF (unknown origin) using [gamma-33P]ATP assessed as residual activity at 3 uM", "outline": "(§2)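 Radiometric profiling across 288 kinases (261 wild-type, 27 mutant), run as an outsourced service. Inhibition read out as [gamma-33P]ATP incorporation into substrate.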"}, "[4]": {"molecular_target": "Eukaryotic elongation factor 2 kinase (Homo sapiens) (UniProt O00418)", "test": "Inhibition of EEF2K (unknown origin) using [gamma-33P]ATP assessed as residual activity at 3 uM", "outline": "as §1"}, "[5]": {"molecular_target": "Serine/threonine-protein kinase WNK3 (Homo sapiens) (UniProt Q9BYP7)", "test": "Inhibition of WNK3 (unknown origin) using [gamma-33P]ATP assessed as residual activity at 3 uM"}, "[6]": {"molecular_target": "Serine/threonine-protein kinase Sgk2 (Homo sapiens) (UniProt Q9HBY8)", "test": "Inhibition of SGK2 (unknown origin) using [gamma-33P]ATP assessed as residual activity at 3 uM"}, "[7]": {"molecular_target": "NT-3 growth factor receptor (Homo sapiens) (UniProt Q16288)", "test": "Inhibition of TRKC (unknown origin) using [gamma-33P]ATP assessed as residual activity at 3 uM"}, "[8]": {"molecular_target": "Cyclin-dependent kinase 2/cyclin E1 (Homo sapiens) (UniProt P24864+P24941)", "test": "Inhibition of CDK2/cyclinE (unknown origin) using [gamma-33P]ATP assessed as residual activity at 3 uM", "format": "protein-complex assay", "outline": "as §2"}, "[9]": {"molecular_target": "Homeodomain-interacting protein kinase 3 (Homo sapiens) (UniProt Q9H422)", "test": "Inhibition of HIPK3 (unknown origin) using [gamma-33P]ATP assessed as residual activity at 3 uM", "outline": "(§3)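 Radiometric kinase profiling service covering 288 kinases (261 wild-type, 27 mutant). Inhibition was read as incorporation from [γ-³³P]ATP.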"}, "[10]": {"molecular_target": "MAP kinase-activated protein kinase 2 (Homo sapiens) (UniProt P49137)", "sequence (P49137 whole entry, looked up)": "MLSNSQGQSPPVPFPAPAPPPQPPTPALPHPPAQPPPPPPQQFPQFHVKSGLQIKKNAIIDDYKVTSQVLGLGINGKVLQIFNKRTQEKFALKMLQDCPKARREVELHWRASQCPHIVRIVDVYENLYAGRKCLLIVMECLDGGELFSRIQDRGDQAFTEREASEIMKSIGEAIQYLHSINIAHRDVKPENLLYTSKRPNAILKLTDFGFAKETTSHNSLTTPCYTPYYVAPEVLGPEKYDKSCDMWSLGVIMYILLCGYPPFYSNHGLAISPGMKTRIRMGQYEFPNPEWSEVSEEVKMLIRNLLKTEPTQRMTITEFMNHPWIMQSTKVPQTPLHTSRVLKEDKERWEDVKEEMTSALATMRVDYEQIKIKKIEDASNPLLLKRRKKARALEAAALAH", "test": "Inhibition of MAPKAPK2 (unknown origin) using [gamma-33P]ATP assessed as residual activity at 3 uM", "outline": "as §3"}, "[11]": {"molecular_target": "Serine/threonine-protein kinase D2 (Homo sapiens) (UniProt Q9BZL6)", "test": "Inhibition of PKD2 (unknown origin) using [gamma-33P]ATP assessed as residual activity at 3 uM"}, "[12]": {"molecular_target": "Tyrosine-protein kinase Fes/Fps (Homo sapiens) (UniProt P07332)", "test": "Inhibition of Fes (unknown origin) using [gamma-33P]ATP assessed as residual activity at 3 uM", "outline": "as §3"}, "[13]": {"molecular_target": "G protein-coupled receptor kinase 5 (Homo sapiens) (UniProt P34947)", "sequence (P34947 whole entry, looked up)": "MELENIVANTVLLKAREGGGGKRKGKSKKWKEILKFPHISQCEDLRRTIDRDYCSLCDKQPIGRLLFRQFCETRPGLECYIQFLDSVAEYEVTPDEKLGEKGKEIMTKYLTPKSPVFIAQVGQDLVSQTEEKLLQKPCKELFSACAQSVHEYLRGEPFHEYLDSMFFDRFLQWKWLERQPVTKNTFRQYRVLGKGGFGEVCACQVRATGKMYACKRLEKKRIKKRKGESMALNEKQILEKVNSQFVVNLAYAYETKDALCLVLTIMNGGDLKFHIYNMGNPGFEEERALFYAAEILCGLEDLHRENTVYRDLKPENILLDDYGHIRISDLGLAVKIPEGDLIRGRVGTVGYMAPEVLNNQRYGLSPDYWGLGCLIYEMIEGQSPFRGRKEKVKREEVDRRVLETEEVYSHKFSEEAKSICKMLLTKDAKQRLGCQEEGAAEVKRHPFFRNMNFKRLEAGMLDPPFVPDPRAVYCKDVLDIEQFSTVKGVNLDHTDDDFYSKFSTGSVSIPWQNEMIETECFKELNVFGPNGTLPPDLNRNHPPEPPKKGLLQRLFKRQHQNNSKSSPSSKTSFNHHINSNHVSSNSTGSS", "test": "Inhibition of GRK5 (unknown origin) using [gamma-33P]ATP assessed as residual activity at 3 uM", "outline": "as §3"}, "[14]": {"molecular_target": "Cyclin-dependent kinase 2/cyclin A (Homo sapiens) (UniProt P24941+P20248+P78396)", "test": "Inhibition of CDK2/cyclinA (unknown origin) using [gamma-33P]ATP assessed as residual activity at 3 uM", "format": "protein-complex assay", "outline": "as §2"}, "[15]": {"molecular_target": "Ephrin type-B receptor 3 (Homo sapiens) (UniProt P54753)", "test": "Inhibition of EPHB3 (unknown origin) using [gamma-33P]ATP assessed as residual activity at 3 uM", "outline": "as §1"}, "[16]": {"molecular_target": "Receptor-type tyrosine-protein kinase FLT3 (Homo sapiens) (UniProt P36888)", "test": "Inhibition of FLT3 (unknown origin) using [gamma-33P]ATP assessed as residual activity at 3 uM", "outline": "as §3"}, "[17]": {"molecular_target": "Serine/threonine-protein kinase VRK1 (Homo sapiens) (UniProt Q99986)", "sequence (Q99986 whole entry)": "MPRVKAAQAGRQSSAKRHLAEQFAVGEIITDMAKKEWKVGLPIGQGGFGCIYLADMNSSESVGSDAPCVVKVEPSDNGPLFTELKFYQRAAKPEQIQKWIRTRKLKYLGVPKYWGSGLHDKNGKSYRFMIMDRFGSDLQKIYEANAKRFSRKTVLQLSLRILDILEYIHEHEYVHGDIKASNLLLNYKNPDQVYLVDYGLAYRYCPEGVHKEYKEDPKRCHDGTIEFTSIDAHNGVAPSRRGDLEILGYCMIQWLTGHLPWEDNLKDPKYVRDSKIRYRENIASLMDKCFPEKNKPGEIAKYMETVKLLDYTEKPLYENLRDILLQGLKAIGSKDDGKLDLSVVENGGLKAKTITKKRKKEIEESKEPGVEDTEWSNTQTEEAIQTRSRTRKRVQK", "test": "Inhibition of VRK1 (unknown origin) using [gamma-33P]ATP assessed as residual activity at 3 uM"}, "[18]": {"molecular_target": "Muscle, skeletal receptor tyrosine-protein kinase (Homo sapiens) (UniProt O15146)", "test": "Inhibition of MUSK (unknown origin) using [gamma-33P]ATP assessed as residual activity at 3 uM"}, "[19]": {"molecular_target": "Serine/threonine-protein kinase TAO3 (Homo sapiens) (UniProt Q9H2K8)", "test": "Inhibition of TAOK3 (unknown origin) using [gamma-33P]ATP assessed as residual activity at 3 uM"}, "[20]": {"molecular_target": "Serine/threonine-protein kinase PAK 3 (Homo sapiens) (UniProt O75914)", "sequence (O75914 whole entry, looked up)": "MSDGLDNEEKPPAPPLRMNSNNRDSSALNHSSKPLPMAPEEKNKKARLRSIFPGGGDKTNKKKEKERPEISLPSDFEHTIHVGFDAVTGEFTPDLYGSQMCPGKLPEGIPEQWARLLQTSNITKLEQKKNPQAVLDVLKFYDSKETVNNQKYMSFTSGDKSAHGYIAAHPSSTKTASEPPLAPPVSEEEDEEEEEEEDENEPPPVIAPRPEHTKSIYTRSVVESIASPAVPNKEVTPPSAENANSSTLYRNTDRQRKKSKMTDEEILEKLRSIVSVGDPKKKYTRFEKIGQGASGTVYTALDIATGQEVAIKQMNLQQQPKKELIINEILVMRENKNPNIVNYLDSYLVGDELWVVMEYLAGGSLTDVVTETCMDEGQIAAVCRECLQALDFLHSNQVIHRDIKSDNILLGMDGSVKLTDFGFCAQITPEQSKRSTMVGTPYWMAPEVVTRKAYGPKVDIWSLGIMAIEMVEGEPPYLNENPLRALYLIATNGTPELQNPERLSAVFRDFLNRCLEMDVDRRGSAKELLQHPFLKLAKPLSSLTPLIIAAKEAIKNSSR", "test": "Inhibition of PAK3 (unknown origin) using [gamma-33P]ATP assessed as residual activity at 3 uM"}, "[21]": {"molecular_target": "Myosin light chain kinase, smooth muscle (Homo sapiens, UniProt Q15746)", "sequence (Q15746 whole entry)": "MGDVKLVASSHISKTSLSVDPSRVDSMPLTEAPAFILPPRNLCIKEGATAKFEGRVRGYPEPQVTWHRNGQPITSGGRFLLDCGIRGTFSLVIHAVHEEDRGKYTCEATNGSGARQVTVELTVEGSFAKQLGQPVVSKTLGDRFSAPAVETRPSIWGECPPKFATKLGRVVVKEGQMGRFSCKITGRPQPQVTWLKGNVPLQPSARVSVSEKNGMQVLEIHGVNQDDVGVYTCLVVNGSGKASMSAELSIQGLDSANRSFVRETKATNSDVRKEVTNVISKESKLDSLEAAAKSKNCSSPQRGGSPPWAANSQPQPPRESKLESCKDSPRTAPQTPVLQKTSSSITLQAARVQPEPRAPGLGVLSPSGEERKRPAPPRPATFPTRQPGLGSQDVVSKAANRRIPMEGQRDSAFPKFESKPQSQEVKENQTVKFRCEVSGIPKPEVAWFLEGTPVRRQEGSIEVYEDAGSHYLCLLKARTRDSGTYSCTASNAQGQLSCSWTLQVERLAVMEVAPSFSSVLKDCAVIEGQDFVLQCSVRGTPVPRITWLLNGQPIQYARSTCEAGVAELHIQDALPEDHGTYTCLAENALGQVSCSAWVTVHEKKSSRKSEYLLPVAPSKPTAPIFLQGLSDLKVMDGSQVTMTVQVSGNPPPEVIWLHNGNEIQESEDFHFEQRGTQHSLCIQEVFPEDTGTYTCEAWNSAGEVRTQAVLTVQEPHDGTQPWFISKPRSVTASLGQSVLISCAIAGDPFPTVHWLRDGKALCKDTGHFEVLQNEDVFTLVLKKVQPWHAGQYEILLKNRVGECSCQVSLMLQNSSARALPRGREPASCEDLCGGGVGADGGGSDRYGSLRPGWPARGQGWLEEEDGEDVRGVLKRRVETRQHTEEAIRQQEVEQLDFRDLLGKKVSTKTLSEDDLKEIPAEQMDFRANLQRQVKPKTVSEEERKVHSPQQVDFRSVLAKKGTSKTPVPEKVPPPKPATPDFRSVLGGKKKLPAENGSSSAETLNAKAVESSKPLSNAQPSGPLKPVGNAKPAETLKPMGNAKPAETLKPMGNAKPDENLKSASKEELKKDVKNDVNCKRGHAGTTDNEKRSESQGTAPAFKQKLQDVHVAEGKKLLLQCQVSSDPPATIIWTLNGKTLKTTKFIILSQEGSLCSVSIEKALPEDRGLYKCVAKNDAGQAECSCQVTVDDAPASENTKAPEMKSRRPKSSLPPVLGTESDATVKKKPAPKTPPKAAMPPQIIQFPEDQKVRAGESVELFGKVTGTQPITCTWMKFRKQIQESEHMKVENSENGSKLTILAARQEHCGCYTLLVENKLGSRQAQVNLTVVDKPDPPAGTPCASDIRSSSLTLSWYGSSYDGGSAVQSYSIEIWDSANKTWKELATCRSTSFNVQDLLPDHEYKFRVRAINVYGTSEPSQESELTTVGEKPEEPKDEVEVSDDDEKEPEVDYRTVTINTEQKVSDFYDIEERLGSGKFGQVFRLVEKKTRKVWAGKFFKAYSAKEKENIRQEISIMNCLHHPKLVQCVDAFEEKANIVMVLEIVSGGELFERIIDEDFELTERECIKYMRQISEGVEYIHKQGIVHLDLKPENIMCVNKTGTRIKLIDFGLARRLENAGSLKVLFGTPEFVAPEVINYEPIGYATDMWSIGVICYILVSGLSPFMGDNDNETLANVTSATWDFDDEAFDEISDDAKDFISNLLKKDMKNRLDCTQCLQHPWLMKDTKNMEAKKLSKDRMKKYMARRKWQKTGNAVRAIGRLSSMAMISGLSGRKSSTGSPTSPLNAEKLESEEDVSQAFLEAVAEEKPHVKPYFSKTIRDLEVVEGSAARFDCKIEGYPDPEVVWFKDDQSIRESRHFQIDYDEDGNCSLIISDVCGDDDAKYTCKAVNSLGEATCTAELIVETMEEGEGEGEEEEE", "test": "Inhibition of MLCK (unknown origin) using [gamma-33P]ATP assessed as residual activity at 3 uM", "outline": "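Contract radiometric panel screen of 288 kinases (261 wild-type, 27 mutant). Inhibition was read by [gamma-33P]ATP radioactivity incorporation.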"}, "[22]": {"molecular_target": "Tyrosine-protein kinase JAK1 (Homo sapiens) (UniProt P23458)", "test": "Inhibition of JAK1 (unknown origin) using [gamma-33P]ATP assessed as residual activity at 3 uM", "outline": "as §3"}, "[23]": {"test_system": "Epidermal growth factor receptor (Homo sapiens), P00533 [T790M]", "test": "Inhibition of EGFR T790M mutant (unknown origin) using [gamma-33P]ATP assessed as residual activity at 3 uM", "format": "protein assay", "outline": "as §1"}, "[24]": {"test_system": "Fibroblast growth factor receptor 2 (Homo sapiens), P21802 [N549H]", "test": "Inhibition of FGFR2 N549H mutant (unknown origin) using [gamma-33P]ATP assessed as residual activity at 3 uM", "outline": "as §1"}, "[25]": {"molecular_target": "PAS domain-containing serine/threonine-protein kinase (Homo sapiens) (UniProt Q96RG2)", "test": "Inhibition of PASK (unknown origin) using [gamma-33P]ATP assessed as residual activity at 3 uM"}, "[26]": {"molecular_target": "Tyrosine-protein kinase SYK (Homo sapiens) (UniProt P43405)", "test": "Inhibition of SYK (unknown origin) using [gamma-33P]ATP assessed as residual activity at 3 uM"}, "[27]": {"molecular_target": "Mitogen-activated protein kinase 10 (Homo sapiens) (UniProt P53779)", "test": "Inhibition of JNK3 (unknown origin) using [gamma-33P]ATP assessed as residual activity at 3 uM", "outline": "as §3"}, "[28]": {"molecular_target": "Ephrin type-A receptor 2 (Homo sapiens) (UniProt P29317)", "test": "Inhibition of EPHA2 (unknown origin) using [gamma-33P]ATP assessed as residual activity at 3 uM", "outline": "as §1"}, "[29]": {"molecular_target": "Hepatocyte growth factor receptor (Homo sapiens) (UniProt P08581)", "test": "Inhibition of c-MET (unknown origin) using [gamma-33P]ATP assessed as residual activity at 3 uM"}, "[30]": {"molecular_target": "MAP kinase-activated protein kinase 5 (Homo sapiens) (UniProt Q8IW41)", "sequence (Q8IW41 whole entry)": "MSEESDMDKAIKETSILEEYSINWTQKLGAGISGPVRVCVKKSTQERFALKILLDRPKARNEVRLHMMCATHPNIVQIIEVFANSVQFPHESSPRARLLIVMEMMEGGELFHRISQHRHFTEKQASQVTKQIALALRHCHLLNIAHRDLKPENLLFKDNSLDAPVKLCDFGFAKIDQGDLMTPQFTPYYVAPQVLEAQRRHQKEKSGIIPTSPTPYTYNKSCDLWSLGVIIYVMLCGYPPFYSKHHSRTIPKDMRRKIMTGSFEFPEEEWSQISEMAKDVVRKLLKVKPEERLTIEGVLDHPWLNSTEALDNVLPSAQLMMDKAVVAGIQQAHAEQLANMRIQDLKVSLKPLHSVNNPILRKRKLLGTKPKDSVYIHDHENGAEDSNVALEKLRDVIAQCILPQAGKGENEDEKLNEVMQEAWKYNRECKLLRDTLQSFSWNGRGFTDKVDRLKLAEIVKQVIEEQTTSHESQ", "test": "Inhibition of MAPKAPK5 (unknown origin) using [gamma-33P]ATP assessed as residual activity at 3 uM", "outline": "as §3"}, "[31]": {"test_system": "Tyrosine-protein kinase ABL1 (Homo sapiens), P00519 [Q252H]", "test": "Inhibition of ABL1 Q252H mutant (unknown origin) using [gamma-33P]ATP assessed as residual activity at 3 uM", "outline": "as §2"}}, "data": [{"smiles": "CCc1ccc(-c2ccc3c(c2)-c2[nH]ncc2S(=O)(=O)N3C)cc1", "values": [{"measurement": "Activity", "setting": "[1]", "value": 98, "unit": "%"}, {"measurement": "Activity", "setting": "[2]", "value": 78, "unit": "%"}, {"measurement": "Activity", "setting": "[3]", "value": 100, "unit": "%"}, {"measurement": "Activity", "setting": "[4]", "value": 104, "unit": "%"}, {"measurement": "Activity", "setting": "[5]", "value": 106, "unit": "%"}, {"measurement": "Activity", "setting": "[6]", "value": 91, "unit": "%"}, {"measurement": "Activity", "setting": "[7]", "value": 95, "unit": "%"}, {"measurement": "Activity", "setting": "[8]", "value": 91, "unit": "%"}, {"measurement": "Activity", "setting": "[9]", "value": 104, "unit": "%"}, {"measurement": "Activity", "setting": "[10]", "value": 97, "unit": "%"}, {"measurement": "Activity", "setting": "[11]", "value": 98, "unit": "%"}, {"measurement": "Activity", "setting": "[12]", "value": 78, "unit": "%"}, {"measurement": "Activity", "setting": "[13]", "value": 103, "unit": "%"}, {"measurement": "Activity", "setting": "[14]", "value": 96, "unit": "%"}, {"measurement": "Activity", "setting": "[15]", "value": 95, "unit": "%"}, {"measurement": "Activity", "setting": "[16]", "value": 53, "unit": "%"}, {"measurement": "Activity", "setting": "[17]", "value": 81, "unit": "%"}, {"measurement": "Activity", "setting": "[18]", "value": 68, "unit": "%"}, {"measurement": "Activity", "setting": "[19]", "value": 103, "unit": "%"}, {"measurement": "Activity", "setting": "[20]", "value": 95, "unit": "%"}, {"measurement": "Activity", "setting": "[21]", "value": 45, "unit": "%"}, {"measurement": "Activity", "setting": "[22]", "value": 81, "unit": "%"}, {"measurement": "Activity", "setting": "[23]", "value": 109, "unit": "%"}, {"measurement": "Activity", "setting": "[24]", "value": 102, "unit": "%"}, {"measurement": "Activity", "setting": "[25]", "value": 95, "unit": "%"}, {"measurement": "Activity", "setting": "[26]", "value": 72, "unit": "%"}, {"measurement": "Activity", "setting": "[27]", "value": 102, "unit": "%"}, {"measurement": "Activity", "setting": "[28]", "value": 90, "unit": "%"}, {"measurement": "Activity", "setting": "[29]", "value": 88, "unit": "%"}, {"measurement": "Activity", "setting": "[30]", "value": 87, "unit": "%"}, {"measurement": "Activity", "setting": "[31]", "value": 60, "unit": "%"}]}]}
